What was measured:
[1] = melting temperature; fluorescence melt of hairpins on a sequencing array, two-state fit, raised by 9.35 °C to match UV melts; conditions: sodium 0.088 M
Method in brief: (§1)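 To match UV melts, fitted temperatures were raised by 9.35 °C. These fits were bootstrapped two-state models that gave melting temperature and folding enthalpy, combined by inverse variance over four replicates. The input was normalised Cy3 fluorescence of library hairpins with annealed Cy3 and quencher oligos on a sequenced MiSeq flow cell, imaged in 50 mM Na-HEPES pH 8.0, 25 mM NaCl in 2.5 °C steps up to 60 °C.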

[2] = folding enthalpy; higher = less favourable; fluorescence melt of hairpins on a sequencing array, two-state fit; conditions: sodium 0.088 M
Method in brief: as §1

Row | Sequence | Tm [1] | folding enthalpy [2]
1 | GCGGTGGCCCGC ((((....)))) | 61 °C | -16.3 kcal/mol
2 | GCTTTGCGAAAGCGAAGC ((((.((....)).)))) | 66.2 °C | -37.2 kcal/mol
3 | GTGACCGAAAGGTTCAC ((((((....))).))) | 53 °C | -29.5 kcal/mol
4 | GGTTTTCGAAAGAACACC (((.(((....))).))) | 42.8 °C | -35.5 kcal/mol
5 | CGATTCCGGAAACGGTCG (((..(((....)))))) | 36.2 °C | -27.7 kcal/mol
6 | GATAGCGGAAACGCCATC (((.(((....))).))) | 35.1 °C | -15.5 kcal/mol
7 | GTTTAACGAAAGTTTAAC (((.(((....))).))) | 36.2 °C | -23.4 kcal/mol
8 | GAACTGGGAAACTGGTTC ((((..(....)..)))) | 33.3 °C | -25.8 kcal/mol
9 | GGAGGCGAAAGCCCATCC ((((((....)))..))) | 31.3 °C | -9.1 kcal/mol
10 | GGCGTTGGAAACAACACC ((.((((....)))).)) | 46.7 °C | -33.6 kcal/mol
11 | GCCTGCGAAAGCATAGGC ((((((....)))..))) | 56 °C | -31.4 kcal/mol
12 | GATCTAGGAAACTGGATC ((((.((....)).)))) | 41.8 °C | -34 kcal/mol
13 | GTGTGAGGAAACTCGCAC (((.(((....))).))) | 54.3 °C | -47 kcal/mol
14 | GATTACGAAAGTATATC ((((((....))).))) | 32.9 °C | -17.1 kcal/mol
15 | GATCTAACAGTAGATC ((((((....)))))) | 36.5 °C | -15.6 kcal/mol
16 | GGGCTGCGAAAGCACCCC (((.(((....))).))) | 57.3 °C | -18.2 kcal/mol
17 | GACGGAACGAAAGTTGTC (((..(((....)))))) | 30.7 °C | -19.2 kcal/mol
18 | GGGTTCCGAAAGGATCCC (((.(((....))).))) | 55.9 °C | -42.1 kcal/mol
19 | GATCGTGTCCACGATC ((((((....)))))) | 60.3 °C | -45.8 kcal/mol
20 | GTCCTCGCGAAAGCGGAC (((..(((....)))))) | 43.7 °C | -12.7 kcal/mol
21 | GTAAGTGGAAACACTCAC ((.((((....)))).)) | 32.7 °C | -15.4 kcal/mol
22 | GGGTGCCGAAAGGCTCCC (((.(((....))).))) | 69.1 °C | -20.6 kcal/mol
23 | GATCTTAGTCAAGATC ((((((....)))))) | 42.2 °C | -31.4 kcal/mol

Row | Sequence | Tm [1] | folding enthalpy [2]
24 | GCGGTACCCGC ((((...)))) | 63.3 °C | -18.7 kcal/mol
25 | GAGATGCGAAAGCACTC (((.(((....)))))) | 48.4 °C | -19.2 kcal/mol
26 | GATCGTCAACACGATC ((((((....)))))) | 51.5 °C | -32.9 kcal/mol
27 | GATCGTCCTAACGATC ((((((....)))))) | 55.5 °C | -40.4 kcal/mol
28 | GGGCTTCGAAAGAAACCC (((.(((....))).))) | 49.6 °C | -30.2 kcal/mol
29 | GGAAGATCGAAAGATTCC (((..(((....)))))) | 29.8 °C | -13.4 kcal/mol
30 | GATCCTCCTAAGGATC ((((((....)))))) | 53.4 °C | -37.5 kcal/mol
31 | GTGAATGGAAACATCCAC (((.(((....))).))) | 34.6 °C | -24.1 kcal/mol
32 | GATCGCTTTCGCGATC ((((((....)))))) | 67.4 °C | -38.4 kcal/mol
33 | GCGGGCGAAAGCCACCGC ((((((....)))..))) | 59.2 °C | -17.4 kcal/mol
34 | GGTCAGCGAAAGCTCACC (((.(((....))).))) | 41.7 °C | -18.9 kcal/mol
35 | GTATATGGAAACATATGC (.(((((....))))).) | 36.5 °C | -25 kcal/mol
36 | GCCTCCGGAAACGAAGGC ((((.((....)).)))) | 48.8 °C | -28.3 kcal/mol
37 | GCTGAGCGAAAGCACAGC ((((.((....)).)))) | 67.8 °C | -35.6 kcal/mol
38 | GATCGCTTCTGCGATC ((((((....)))))) | 68.3 °C | -42.3 kcal/mol
39 | GTGGTAGGAAACCACCAC (((((.(....).))))) | 49.4 °C | -22.5 kcal/mol
40 | GATCACTGGAGTGATC ((((((....)))))) | 55.7 °C | -48.7 kcal/mol
41 | GGCTTTACGAAAGTAGCC (((..(((....)))))) | 45.5 °C | -27.7 kcal/mol
42 | GCGTACGAAAGTAAGCGC ((((((....)))..))) | 56.8 °C | -30.9 kcal/mol
43 | GATCGATCTCTCGATC ((((((....)))))) | 51.4 °C | -41.2 kcal/mol
44 | GATCGCATAAGCGATC ((((((....)))))) | 69.2 °C | -32.5 kcal/mol
45 | GCACTCGGAAACGGGTGC ((((.((....)).)))) | 59.5 °C | -51.6 kcal/mol
46 | GACAACGAAAGTTATGTC ((((((....)))..))) | 32.3 °C | -17.8 kcal/mol

Row | Sequence | Tm [1] | folding enthalpy [2]
47 | GCTATACGAAAGTACAGC (((.(((....))).))) | 41.8 °C | -30.2 kcal/mol
48 | GGTGATCGAAAGATTACC (((.(((....))).))) | 51.1 °C | -46.1 kcal/mol
49 | GGAGAGCGAAAGCTTTCC (((.(((....))).))) | 53.6 °C | -31.6 kcal/mol
50 | CGGTACGGAAACGTGCCG (((.(((....))).))) | 59.8 °C | -37.5 kcal/mol
51 | GGGGTTGGAAACAACTCC ((.((((....)))).)) | 51.3 °C | -37.5 kcal/mol
52 | CGAGCGGAAACGCGCTCG ((((((....)))..))) | 68.5 °C | -26.4 kcal/mol
53 | GGTCACCCGAAAGGGACC (((..(((....)))))) | 48.6 °C | -17.7 kcal/mol
54 | GCTACTCCGAAAGGAAGC (((..(((....)))))) | 30.1 °C | -17.9 kcal/mol
55 | GTTCCGGGAAACCGGAGC (.(((((....))))).) | 53.6 °C | -22.4 kcal/mol
56 | GCCATGGGAAACCACAGC ((..(((....)))..)) | 26.9 °C | -12.7 kcal/mol
57 | GATCAAGGAAACTTGGTC ((.((((....)))).)) | 41.5 °C | -30.5 kcal/mol
58 | GTGTCAGCGAAAGCTCAC (((..(((....)))))) | 39 °C | -15.3 kcal/mol
59 | CGTCCGGAAACGGCAACG ((((((....)))..))) | 38.5 °C | -14.8 kcal/mol
60 | GAGCGCGAAAGCGACCTC ((((((....)))..))) | 46.6 °C | -11.8 kcal/mol
61 | GCGTTAGGAAACTAGTGC ((..(((....)))..)) | 25.7 °C | -11.4 kcal/mol
62 | GCCTAGTCGAAAGACGGC (((..(((....)))))) | 51.6 °C | -21 kcal/mol
63 | GCGTTGCGAAAGCCACGC ((((.((....)).)))) | 66.6 °C | -36.6 kcal/mol
64 | GCAATCGAAAGATTGTGC ((((((....)))..))) | 51.1 °C | -27.1 kcal/mol
65 | GCTTACGAAAGTAGAGC ((((((....))).))) | 43.3 °C | -24.4 kcal/mol
66 | GCAAACGGAAACGTTTAC (.(((((....))))).) | 38.4 °C | -18.7 kcal/mol
67 | CGTTCGCGGAAACGCACG (((..(((....)))))) | 40.4 °C | -13.6 kcal/mol
68 | GATCGTGGCCACGATC ((((((....)))))) | 62.5 °C | -62.6 kcal/mol
69 | GCGACTCATCGC ((((....)))) | 49 °C | -24.5 kcal/mol

Row | Sequence | Tm [1] | folding enthalpy [2]
70 | GCCGAGCGAAAGCTGCGC ((..(((....)))..)) | 56.4 °C | -17.8 kcal/mol
71 | GCGCTTTCGAAAGAACGC (((..(((....)))))) | 40.1 °C | -34.8 kcal/mol
72 | GGTAGCGGAAACGCCACC (((.(((....))).))) | 48.3 °C | -24.8 kcal/mol
73 | GATCCCCTACGGGATC ((((((....)))))) | 61.9 °C | -35.3 kcal/mol
74 | GTTGATGGAAACATTAAC (((.(((....))).))) | 37.5 °C | -34.1 kcal/mol
75 | GATCTAACATAGATC ((((((...)))))) | 39.5 °C | -33.1 kcal/mol
76 | GACAGGCGAAAGCCAGTC (((.(((....))).))) | 58.1 °C | -25.8 kcal/mol
77 | GATCTGTTCTCAGATC ((((((....)))))) | 51.5 °C | -41.3 kcal/mol
78 | GCGGGGCGAAAGCGCGGC ((.(.((....)).).)) | 62.5 °C | -27.6 kcal/mol
79 | GCGATGCGAAAGCGTAGC ((.(.((....)).).)) | 54.8 °C | -24.6 kcal/mol
80 | GCACAGCGAAAGCTTCGC ((..(((....)))..)) | 39.8 °C | -12.4 kcal/mol
81 | GCAAACGAAAGTTGATGC ((((((....)))..))) | 35.9 °C | -15.2 kcal/mol
82 | GATCGCCATTGCGATC ((((((....)))))) | 67.5 °C | -38 kcal/mol
83 | GATCACGCGGGTGATC ((((((....)))))) | 57.1 °C | -32 kcal/mol
84 | GCGAGGGCGAAAGCCCGC (((..(((....)))))) | 59.5 °C | -8.66 kcal/mol
85 | GGTCATGGAAACATGATC (.(((((....))))).) | 47 °C | -31.5 kcal/mol
86 | GGGGCCGAAAGGCCTCCC ((((((....)))..))) | 54.8 °C | -9.22 kcal/mol
87 | GCATTCGAAAGAAGATGC ((((((....)))..))) | 36.2 °C | -17.7 kcal/mol
88 | GATCGGATTACCGATC ((((((....)))))) | 58.2 °C | -38.7 kcal/mol
89 | GATCAGAAGTCTGATC ((((((....)))))) | 49 °C | -30 kcal/mol
90 | GATCGAGAACTCGATC ((((((....)))))) | 57 °C | -37.6 kcal/mol
91 | CGCGCGGAAACGCCCGCG ((((((....)))..))) | 54.7 °C | -29.7 kcal/mol
92 | ACCTCGAAAGAGGT (((((....))))) | 59.5 °C | -19.9 kcal/mol

Reference: the array DNA melting data of Ke et al. (doi:10.1101/2024.01.08.574731)
